Assay outcomes: PubChem, several laboratories
Sampled rows, rich in hits. Any-hit rate of the full collection: about 4.9%.
STAT3 inh – IL-6 driven STAT3 reporter inhibitors, primary screen, U3A cells, luciferase, luminescence, MLSCN library. AID 862, 2007. inhibition, % at 5.5 µM. IL-6 STAT3-luciferase reporter; host cell line lacks STAT1. hit rate 0.89% among 190,000;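 active = inhibition above the mean inhibition across all screened compounds plus 3 SD, cut at about 44% in these data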
FLuc inhib CS – firefly luciferase enzyme inhibitors, primary screen, artefact control for luciferase-based inhibitor screens, biochemical, luminescence, ATPLite; Luciferin 4-monooxygenase (Photinus pyralis), P08659; 10 min; inhibition, % at 10 µM; hit rate 1.5% among 200,000; AID 1006, 2008;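 active = inhibition above about 50% when tested at 10 µM, limit read from the data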
Target sequence (P08659 whole entry, looked up): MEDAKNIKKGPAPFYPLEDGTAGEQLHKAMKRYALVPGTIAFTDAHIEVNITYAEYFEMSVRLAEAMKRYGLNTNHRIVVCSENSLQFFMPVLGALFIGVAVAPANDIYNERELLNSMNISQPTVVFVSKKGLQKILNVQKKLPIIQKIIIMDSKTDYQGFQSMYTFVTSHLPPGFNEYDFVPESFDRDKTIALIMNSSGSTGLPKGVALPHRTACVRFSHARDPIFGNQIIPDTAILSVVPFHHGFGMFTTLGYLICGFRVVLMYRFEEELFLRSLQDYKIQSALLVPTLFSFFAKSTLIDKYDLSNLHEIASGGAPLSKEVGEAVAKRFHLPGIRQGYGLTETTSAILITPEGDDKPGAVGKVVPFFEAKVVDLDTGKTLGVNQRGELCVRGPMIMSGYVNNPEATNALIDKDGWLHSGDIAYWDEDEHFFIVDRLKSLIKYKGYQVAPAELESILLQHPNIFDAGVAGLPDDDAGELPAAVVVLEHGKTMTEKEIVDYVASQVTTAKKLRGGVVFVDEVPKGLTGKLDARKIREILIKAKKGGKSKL
STAT1 blocker – STAT1 signaling inhibitors, primary screen, cell-based, HTS, luciferase reporter; inhibition, % at 5.5 µM; hit rate 0.35% among 200,000; NIH 3T3 STAT1-luciferase reporter, IFN-gamma, luminescence; AID 920, 2007;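 active = inhibition above a set limit, the mean inhibition across all tested compounds plus 3 SD, cut at about 34% in these data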
STAT1 activator – STAT1 signaling activators, primary screen, cell-based, HTS, luciferase reporter | NIH 3T3 STAT1-luciferase reporter, IFN-gamma, luminescence; 100% = IFN-gamma alone, no compound | activation (% of control), % at 5.5 µM | hit rate 2.6% among 200,000;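 active = activation above the screen-wide mean activation plus 3 SD, cut at about 130% in these data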
FLuc stim CS – FLuc activators, initial screening, artefact control for FLuc-dependent activation tests, biochemical, ATPlite luminescence | ATPlite luciferase biochemical, 10 min; 0 = ATP-free wells, 1 = DMSO control | activation factor at 10 µM | 200,000 tested, under 10 active;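 active = luciferase activation factor, scaled between plate controls, of at least 2 with compound at 10 µM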
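Assay system: Luciferase/luciferin detection reagent, cell-free biochemical luciferase assay / Read-out: luciferase activation / Benchmarks: No-ATP low control, compound-free enzyme-plus-ATP high control / Medium: PBS buffer for ATP / Detection: luminescence measurement of luciferase light output / Schedule: 10 min at ambient temperature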
STAT3 activator – IL-6 driven STAT3 reporter potentiators, primary screen, U3A cells, luciferase, luminescence, MLSCN library; hit rate 0.91% among 190,000; activation (% of control), % at 5.6 µM; AID 871, 2007; IL-6 STAT3-luciferase reporter; 100% = signal with IL-6 EC80 alone;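 active = activation above the screen-wide mean of compound activation plus 3 SD, cut at about 130% in these data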
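Test system: Human STAT1-deficient U3A cells with stable STAT3-luciferase reporter | Also added: Interleukin-6, 33 ng/mL | Timing: Compound pre-incubation 1 h before IL-6, then 6 h stimulation at 37 °C | Technique: Luciferase reporter luminescence | Read-out: Percent of IL-6-only median luminescence | Benchmarks: IL-6-only wells as 100% reference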
STAT1 activ conf – STAT1 signaling activators, confirmation, cell-based, HTS, luciferase reporter; shares compounds with STAT1 activator; NIH 3T3 STAT1-luciferase reporter, IFN-gamma potentiation, luminescence; 100% = IFN-gamma EC80 alone, no compound; activation (% of control), % at 5.7 µM; hit rate 97% among 1,200; AID 1262, 2008;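 active = activation above a set limit carried over from the earlier primary STAT1 screen, cut at about 140% in these data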
NFkB act – NF-kB reporter activators, TNF-alpha stimulated, counter-screen for STAT1 activator project, cell-based, HEK293T, luciferase luminescence; shares compounds with STAT1 activator; 100% = TNF-alpha with vehicle only; activation (% of control), % at 5.7 µM; hit rate 43% among 1,200; AID 1306, 2008;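 active = activation above the mean of solvent-only control wells plus 3 SD, set per campaign, cut at about 130% in these data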;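 also: TNF-alpha given at a submaximal dose yielding about 80% of full reporter signal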
STAT3 act 2 – STAT3 reporter activation by STAT1 hits, confirmation, counter-screen for STAT1 activator project, U3A cells, luciferase, luminescence; activation (% of control), % at 5.7 µM; hit rate 46% among 1,200; shares compounds with STAT1 activator; IL-6; cells lack STAT1; 100 = IL-6 alone, no compound effect;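 active = activation above the solvent-only control well mean plus 3 SD, set per plate batch, cut at about 110% in these data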;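 also: higher means more STAT3 reporter activation so hits are non-selective activators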
Hits are given with their value; . = inactive; / = no result given.

SMILES	STAT3 inh	FLuc inhib CS	STAT1 blocker	STAT1 activator	FLuc stim CS	STAT3 activator	STAT1 activ conf	NFkB act	STAT3 act 2
Cc1ccccc1-c1nc2ccccc2c(=O)n1/N=C/c1ccccc1[N+](=O)[O-]	.	.	.	.	.	.	/	/	/
C=CSc1sc(Cl)c(N(CC)CC)c1[N+](=O)[O-]	.	.	.	.	.	.	/	/	/
O=C(COC(=O)c1cccc(S(=O)(=O)NCc2ccccc2)c1)NCC1CCCO1 (stereo not given)	.	.	.	.	.	.	/	/	/
COc1ccc(Nc2ncnc3c2oc2ccccc23)cc1	.	.	.	163.2	.	.	203.7	133.7	.
O=c1[nH]c(=O)c2nc3c4ccccc4c4ccccc4c3nc2[nH]1	.	.	.	152	.	.	140	.	.
Cc1cccc(-c2nc(=S)c3c(n2Cc2ccco2)CCCC3)c1	.	.	.	.	.	.	/	/	/
CCCCOc1ccc(-c2csc(N)n2)cc1[N+](=O)[O-]	.	.	.	156	.	.	192	141	.
CN(C)C(=S)c1ccc(N(C)C)cc1	.	.	.	.	.	.	/	/	/
COc1cccc(CNC(=O)CCC2CCCN(Cc3cc4ccccc4o3)C2)c1 (stereo not given)	.	.	.	.	.	.	/	/	/
CC(C)CN1CCNC(=O)C1CC(=O)NCc1cnn(-c2cccc(F)c2)c1 (stereo not given)	.	.	.	.	.	.	/	/	/
Cc1ccc(NC(=O)c2ccn(C)n2)c(Br)c1	.	.	.	155	.	.	198	.	.
